Measured values taken from ChEMBL document CHEMBL4152323, “N-(1,3,4-oxadiazol-2-yl)benzamide analogs, bacteriostatic agents against methicillin- and vancomycin-resistant bacteria” (Eur J Med Chem, 2018).
In brackets after ≈: the same amount, converted by molar mass. Activity calls are given as the source filed them. The rule behind the calls is not given here.

Tests used:
Staphylococcus aureus [1] = assay: Antibacterial activity against Staphylococcus aureus assessed as growth inhibition at 16 ug/ml after 24 hrs; assay type: functional, organism-based
How it was run: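 S. aureus grown in Mueller Hinton Broth to early exponential phase, then exposed to compound (16 μg/mL; DMSO stocks 10 mg/mL) or DMSO in duplicate, 37 °C for 24 h. OD600 read; percent normalized OD600 = (X − media blank)/(DMSO control − media blank) × 100.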

Staphylococcus aureus [2] = assay: Bacteriostatic activity against Staphylococcus aureus ATCC 25923 after 20 hrs by broth microdilution method; assay type: functional; conditions: ATCC 25923, 20 h
How it was run: (§1)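 Broth microdilution MIC over 128 to 1 μg/mL, run alongside methicillin, linezolid and vancomycin. MIC taken as the lowest concentration with no visible growth.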

Staphylococcus aureus [3] = assay: Bacteriostatic activity against methicillin-resistant Staphylococcus aureus ATCC 33592 after 20 hrs by broth microdilution method; assay type: functional; conditions: ATCC 33592, 20 h; how it was run: as §1
Enterococcus faecalis [4] = assay: Bacteriostatic activity against Enterococcus faecalis ATCC 29212 after 20 hrs by broth microdilution method; assay type: functional; conditions: ATCC 29212, 20 h; how it was run: as §1
Enterococcus faecalis [5] = assay: Bacteriostatic activity against vancomycin-resistant Enterococcus faecalis ATCC 51575 after 20 hrs by broth microdilution method; assay type: functional; conditions: ATCC 51575, 20 h; how it was run: as §1
Listeria monocytogenes = assay: Bacteriostatic activity against Listeria monocytogenes ATCC 19115 after 20 hrs by broth microdilution method; assay type: functional; conditions: ATCC 19115, 20 h
How it was run: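 MIC by broth microdilution across 128 to 1 μg/mL in 96-well plates, 37 °C for at least 20 h. MIC is the lowest concentration with no visible growth.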

Compound | growth inhibition (GI) (Staphylococcus aureus [1]) | MIC (Staphylococcus aureus [2]) | MIC (Staphylococcus aureus [3]) | MIC (Enterococcus faecalis [4]) | MIC (Enterococcus faecalis [5]) | MIC (Listeria monocytogenes)
CC1CCCCN1S(=O)(=O)c1ccc(C(=O)Nc2nnc(-c3cccs3)o2)cc1 (centres undefined) | Active | 8 µg/mL (≈ 18.5 µM) | 8 µg/mL (≈ 18.5 µM) | 16 µg/mL (≈ 37 µM) | 16 µg/mL (≈ 37 µM) | 16 µg/mL (≈ 37 µM)
CN(C)S(=O)(=O)c1ccc(C(=O)Nc2nnc(-c3ccc(F)cc3)o2)cc1 | Active | 16 µg/mL (≈ 41 µM) | 16 µg/mL (≈ 41 µM) | 32 µg/mL (≈ 82 µM) | 32 µg/mL (≈ 82 µM) | 32 µg/mL (≈ 82 µM)
C#CCNS(=O)(=O)c1ccc(C(=O)Nc2nnc(-c3ccc(Cl)cc3)o2)cc1 | Active | 64 µg/mL (≈ 154 µM) | 32 µg/mL (≈ 76.8 µM) | 64 µg/mL (≈ 154 µM) | 64 µg/mL (≈ 154 µM) | 64 µg/mL (≈ 154 µM)
O=C(Nc1nnc(-c2ccc(Cl)cc2)o1)c1ccc(S(=O)(=O)N2CCCC2)cc1 | Active | 16 µg/mL (≈ 37 µM) | 8 µg/mL (≈ 18.5 µM) | 16 µg/mL (≈ 37 µM) | 16 µg/mL (≈ 37 µM) | 16 µg/mL (≈ 37 µM)
COc1cccc(-c2nnc(NC(=O)c3ccc(S(=O)(=O)N(C)CC4CCCO4)cc3)o2)c1 (centres undefined) | Active | 32 µg/mL (≈ 67.7 µM) | 32 µg/mL (≈ 67.7 µM) | 32 µg/mL (≈ 67.7 µM) | 32 µg/mL (≈ 67.7 µM) | 32 µg/mL (≈ 67.7 µM)
CN(C)S(=O)(=O)c1ccc(C(=O)Nc2nnc(-c3ccc(Cl)cc3)o2)cc1 | Active | 64 µg/mL (≈ 157 µM) | 32 µg/mL (≈ 78.7 µM) | 64 µg/mL (≈ 157 µM) | 64 µg/mL (≈ 157 µM) | 64 µg/mL (≈ 157 µM)
O=C(Nc1nnc(-c2cccs2)o1)c1ccc(S(=O)(=O)N2CCCCC2)cc1 | Active | 32 µg/mL (≈ 76.5 µM) | 32 µg/mL (≈ 76.5 µM) | 16 µg/mL (≈ 38.2 µM) | 64 µg/mL (≈ 153 µM) | 32 µg/mL (≈ 76.5 µM)
O=C(Nc1nnc(-c2ccc(Cl)cc2)o1)c1ccc(S(=O)(=O)NC2CC2)cc1 | Active | 16 µg/mL (≈ 38.2 µM) | 16 µg/mL (≈ 38.2 µM) | 32 µg/mL (≈ 76.4 µM) | 16 µg/mL (≈ 38.2 µM) | 16 µg/mL (≈ 38.2 µM)
CCN(CC)S(=O)(=O)c1ccc(C(=O)Nc2nnc(-c3ccc(Cl)cc3)o2)cc1 | Active | 16 µg/mL (≈ 36.8 µM) | 16 µg/mL (≈ 36.8 µM) | 32 µg/mL (≈ 73.6 µM) | 16 µg/mL (≈ 36.8 µM) | 16 µg/mL (≈ 36.8 µM)
CCOC(=O)c1nnc(NC(=O)c2ccc(S(=O)(=O)N3C[C@H](C)C[C@H](C)C3)cc2)o1 | inactive |  |  |  |  | 
CN(CC1CCCO1)S(=O)(=O)c1ccc(C(=O)Nc2nnc(-c3ccccc3)o2)cc1 (centres undefined) | Active |  |  |  |  | 
C[C@@H]1CN(S(=O)(=O)c2ccc(C(=O)Nc3nnc(-c4cccs4)o3)cc2)C[C@H](C)O1 | inactive |  |  |  |  | 
C[C@@H]1C[C@H](C)CN(S(=O)(=O)c2ccc(-c3nnc(-c4cccs4)o3)cc2)C1 | inactive |  |  |  |  | 
C[C@@H]1C[C@H](C)CN(S(=O)(=O)c2ccc(C(=O)Nc3nnc(-c4cccs4)[nH]3)cc2)C1 | inactive |  |  |  |  | 
